ChEMBL document CHEMBL1122607, “Heterocyclic analogues of chlorcyclizine with potent hypolipidemic activity” (J Med Chem, 1984)

How the values were obtained:
Rattus norvegicus [1] = test: Minimum effective dose (MED) is the dose (mg/kg)that cause significant reduction in serum cholesterol of 30% compared to concurrent controls.; format: functional; design: unit: mg/kg
Summary of the method: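 MED was calculated from the log dose/response curve as the dose giving a statistically significant 30% fall in serum cholesterol versus concurrent controls. Measured in the 3-day oral cholesterol-fed rat screen, or in a 2-week test: groups of eight young male Wistar rats on cholesterol/cholic acid-supplemented or normal diet, dosed orally by gavage daily for 14 days, vehicle 0.5% tragacanth mucilage.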

Rattus norvegicus [2] = test: Hypolipidemic activity was measured as reduction in rat serum cholesterol after oral administration in male Wistar rats at 100 mg/(kg day); format: functional
Summary of the method: (§1)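 Cholesterol-fed rats given the test compound orally by gavage on the last 3 days, with controls receiving vehicle (0.5% tragacanth mucilage). After overnight starvation, rats were killed under CO2 3 h after the last dose and bled by cardiac puncture. Serum cholesterol and triglyceride were measured by autoanalyzer and expressed as percentage reduction from control levels, with Student's t test.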

Rattus norvegicus [3] = test: Hypolipidemic activity was measured as reduction in rat serum cholesterol after oral administration in male Wistar rats at 3 mg / (kg day); format: functional; summary of the method: as §1
Rattus norvegicus [4] = test: Hypolipidemic activity was measured as reduction in rat serum cholesterol after oral administration in male Wistar rats at 30 mg / (kg day); format: functional; summary of the method: as §1
Rattus norvegicus [5] = test: Hypolipidemic activity was measured as reduction in rat serum triglyceride after oral administration in male Wistar rats at 1; format: functional; summary of the method: as §1
Rattus norvegicus [6] = test: Hypolipidemic activity was measured as reduction in rat serum triglyceride after oral administration in male Wistar rats at 10 mg / (kg day); format: functional; summary of the method: as §1
Rattus norvegicus [7] = test: Hypolipidemic activity was measured as reduction in rat serum triglyceride after oral administration in male Wistar rats at 3 mg / (kg day); format: functional; summary of the method: as §1
Rattus norvegicus [8] = test: Hypolipidemic activity was measured as reduction in rat serum triglyceride after oral administration in male Wistar rats at 30 mg / (kg day); format: functional; summary of the method: as §1
Rattus norvegicus [9] = test: Hypolipidemic activity was measured as reduction in rat serum cholesterol after oral administration in male Wistar rats at 1 mg / (kg day); format: functional; summary of the method: as §1
Rattus norvegicus [10] = test: Hypolipidemic activity was measured as reduction in rat serum cholesterol after oral administration in male Wistar rats at 10 mg / (kg day); format: functional; summary of the method: as §1
[11] = (§2) The therapeutic safety margin (TSM) is the ratio of the minimum lethal dose (mg/kg)to the MED; format: ADME, organism-based; conditions: in vivo
Summary of the method: (§3)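 Young male Wistar rats, eight per group, on cholesterol/cholic acid-supplemented or normal diet; graded oral gavage doses daily for 14 days; vehicle controls (0.5% tragacanth mucilage). Mortalities recorded to give the minimum lethal daily dose. After overnight fasting, serum cholesterol assayed by autoanalyzer. MED is the dose giving a significant (t test) 30% cholesterol fall, from the log dose/response curve. TSM = minimum lethal dose/MED.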

Rattus norvegicus [12] = test: Hypolipidemic activity was measured as reduction in rat serum triglyceride after oral administration in male Wistar rats at 100 mg / (kg day); format: functional; summary of the method: as §1
Rattus norvegicus [13] = test: Hypolipidemic activity was measured as reduction in rat serum cholesterol after oral administration in male Wistar rats at 100 mg / (kg day); format: functional; summary of the method: as §1
Rattus norvegicus [14] = test: Hypolipidemic activity was measured as reduction in rat serum triglyceride after oral administration in male Wistar rats at 200 mg / (kg day); format: functional; summary of the method: as §1
Rattus norvegicus [15] = test: Hypolipidemic activity was measured as reduction in rat serum cholesterol after oral administration in male Wistar rats at 200 mg/(kg day); format: functional; summary of the method: as §1
Rattus norvegicus [16] = test: Hypolipidemic activity was measured as reduction in rat serum triglyceride after oral administration in male Wistar rats at 50 mg / (kg day); format: functional; summary of the method: as §1
Rattus norvegicus [17] = test: Hypolipidemic activity was measured as reduction in rat serum cholesterol after oral administration in male Wistar rats at 20 mg / (kg day); format: functional; summary of the method: as §1
Rattus norvegicus [18] = test: Hypolipidemic activity was measured as reduction in rat serum cholesterol after oral administration in male Wistar rats at 50 mg / (kg day); format: functional; summary of the method: as §1
Rattus norvegicus [19] = test: Hypolipidemic activity was measured as reduction in rat serum triglyceride after oral administration in male Wistar rats at 20 mg / (kg day); format: functional; summary of the method: as §1
Rattus norvegicus [20] = test: Hypolipidemic activity was measured as reduction in rat serum cholesterol after oral administration in male Wistar rats at 200 mg / (kg day); format: functional; summary of the method: as §1
[21] = as §2; format: functional; summary of the method: as §3
Rattus norvegicus [22] = test: Hypolipidemic activity was measured as reduction in rat serum triglyceride after oral administration in male Wistar rats at 5 mg / (kg day); format: functional; summary of the method: as §1
Rattus norvegicus [23] = test: Hypolipidemic activity was measured as reduction in rat serum cholesterol after oral administration in male Wistar rats at 2.5 mg / (kg day); format: functional; summary of the method: as §1
Rattus norvegicus [24] = test: Hypolipidemic activity was measured as reduction in rat serum cholesterol after oral administration in male Wistar rats at 5 mg / (kg day); format: functional; summary of the method: as §1
Rattus norvegicus [25] = test: Hypolipidemic activity was measured as reduction in rat serum triglyceride after oral administration in male Wistar rats at 2.5 mg / (kg day); format: functional; summary of the method: as §1
Rattus norvegicus [26] = test: Hypolipidemic activity was measured as reduction in rat serum cholesterol after oral administration in male Wistar rats at 3 mg / (kg day);; format: functional; summary of the method: as §1
Rattus norvegicus [27] = test: Hypolipidemic activity was measured as reduction in rat serum triglyceride after oral administration in male Wistar rats at 1 mg / (kg day); format: functional; summary of the method: as §1
Rattus norvegicus [28] = test: Hypolipidemic activity was measured as reduction in rat serum triglyceride after oral administration in male Wistar rats at 3 mg / (kg day);; format: functional; summary of the method: as §1
Rattus norvegicus [29] = test: xHypolipidemic activity was measured as reduction in rat serum cholesterol after oral administration in male Wistar rats at 10 mg / (kg day); format: functional; summary of the method: as §1

| Compound | MED (Rattus norvegicus [1]) | Reduction (Rattus norvegicus [2]) [%] | Reduction (Rattus norvegicus [6]) [%] | Reduction (Rattus norvegicus [10]) [%] | therapeutic safety margin (minimum lethal dose / MED) [11] | Reduction (Rattus norvegicus [12]) [%] | Reduction (Rattus norvegicus [16]) [%] | Reduction (Rattus norvegicus [17]) [%] | Reduction (Rattus norvegicus [18]) [%] | Reduction (Rattus norvegicus [19]) [%] | other results |
| --- | --- | --- | --- | --- | --- | --- | --- | --- | --- | --- | --- |
| Cc1noc(C)c1C(c1ccc(C(C)C)cc1)N1CCN(CCO)CC1 (stereo not drawn) | 2 | 84 | 56 | 76 | 100 | 84 |  |  |  |  | Reduction (Rattus norvegicus [3]): 50%; Reduction (Rattus norvegicus [4]): 77%; Reduction (Rattus norvegicus [5]): 7%; Reduction (Rattus norvegicus [7]): 29%; Reduction (Rattus norvegicus [8]): 16%; Reduction (Rattus norvegicus [9]): 5% |
| Cc1cc(C(c2ccc(Cl)cc2)N2CCN(C)CC2)sn1 (stereo not drawn) |  |  |  |  |  | 2 |  |  |  |  | Reduction (Rattus norvegicus [13]): 15%; Reduction (Rattus norvegicus [14]): 19%; Reduction (Rattus norvegicus [15]): 67% |
| Cc1cc(C(c2ccccc2Cl)N2CCN(C)CC2)sn1 (stereo not drawn) | 30 | 61 |  |  | 15 | 44 | 50 | 16 | 63 | 8 |  |
| Cc1cc(C(c2ccccc2C)N2CCN(C)CC2)sn1 (stereo not drawn) | 22 |  |  |  | 10 |  | 26 | 27 | 56 | 14 | Reduction (Rattus norvegicus [20]): 65%; Reduction (Rattus norvegicus [14]): 84% |
| CN1CCN(C(c2ccccc2)c2ccccc2)CC1 [CYCLIZINE] | 30 |  |  |  |  |  |  |  |  |  | Ratio [21]: 10 |
| CC(C)c1ccc(C(c2ccns2)N2CCN(C)CC2)cc1 (stereo not drawn) | 6 | 86 | 63 | 57 | 14 | 81 | 67 |  | 82 |  | Reduction (Rattus norvegicus [22]): 29%; Reduction (Rattus norvegicus [23]): 26%; Reduction (Rattus norvegicus [24]): 39%; Reduction (Rattus norvegicus [25]): 15% |
| Cc1cc(C(c2ccccc2)N2CCN(C)CC2)sn1 (stereo not drawn) |  |  |  |  |  |  |  |  |  |  | Reduction (Rattus norvegicus [13]): 21%; Reduction (Rattus norvegicus [15]): 36% |
| Cc1noc(C)c1C(c1ccc(C(C)C)cc1)N1CCNCC1 (stereo not drawn) | 1 | 86 | 82 | 76 | 50 | 96 |  |  |  |  | Reduction (Rattus norvegicus [26]): 72%; Reduction (Rattus norvegicus [4]): 85%; Reduction (Rattus norvegicus [27]): 22%; Reduction (Rattus norvegicus [28]): 45%; Reduction (Rattus norvegicus [8]): 94%; Reduction (Rattus norvegicus [9]): 19% |
| CN1CCN(C(c2ccns2)c2ccccc2Cl)CC1 (stereo not drawn) | 10 | 67 | 12 | 31 | 5 | 52 |  | 43 |  | 15 |  |
| CCC(C)c1ccc(C(c2cc(C)ns2)N2CCN(C)CC2)cc1 (stereo not drawn) | 14 | 72 | 15 |  | 20 | 87 |  |  |  |  | Reduction (Rattus norvegicus [4]): 67%; Reduction (Rattus norvegicus [8]): 55%; Reduction (Rattus norvegicus [29]): 19% |
| COc1ccccc1C(c1ccns1)N1CCN(C)CC1 (stereo not drawn) | 80 | 38 |  |  |  | 13 | 32 | 3 | 31 | 22 |  |
